# Measured values: ChEMBL document CHEMBL1275561, “In vitro activities of doripenem, a new broad-spectrum carbapenem, against recently collected clinical anaerobic isolates, with emphasis on the Bacteroides fragilis group” (2008)
# Where “and” joins values, the source holds several entries; their conditions need not be identical. Equal values may be shown once.
# Legend:
# Assay type in all cases: functional
# Bacteroides caccae = experiment: Antimicrobial activity against Bacteroides caccae assessed as resistant isolates by agar dilution method
# Procedure, shortened: (§1)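 CLSI agar dilution on enriched brucella agar (5% lysed defibrinated sheep blood, 1 μg/ml vitamin K1), plates made on test day. Log-phase inocula adjusted to 0.5 McFarland; about 10^5 CFU/spot by Steers replicator. Incubated anaerobically at 37°C for 48 h. MIC was the lowest concentration giving a marked change in growth versus the drug-free control plate. Resistance rates used CLSI anaerobe breakpoints. Controls were B. fragilis ATCC 25285 and B. thetaiotaomicron ATCC 29741.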
# [1] = test system: Parabacteroides distasonis; experiment: Antimicrobial activity against Bacteroides distasonis assessed as resistant isolates by agar dilution method; procedure, shortened: as §1
# Bacteroides fragilis = experiment: Antimicrobial activity against Bacteroides fragilis assessed as resistant isolates by agar dilution method; procedure, shortened: as §1
# Bacteroides ovatus = experiment: Antimicrobial activity against Bacteroides ovatus assessed as resistant isolates by agar dilution method; procedure, shortened: as §1
# [2] = test system: Bacteroides thetaiotaomicron; experiment: Antimicrobial activity against Bacteroides thetaiotaomicron assessed as resistant isolates by agar dilution method; procedure, shortened: as §1
# Bacteroides uniformis = experiment: Antimicrobial activity against Bacteroides uniformis assessed as resistant isolates by agar dilution method; procedure, shortened: as §1
# Phocaeicola vulgatus = experiment: Antimicrobial activity against Bacteroides vulgatus assessed as resistant isolates by agar dilution method; procedure, shortened: as §1
# Bacteroides eggerthii = experiment: Antimicrobial activity against Bacteroides eggerthii assessed as resistant isolates by agar dilution method; procedure, shortened: as §1
# Parabacteroides merdae = experiment: Antimicrobial activity against Bacteroides merdae assessed as resistant isolates by agar dilution method; procedure, shortened: as §1
# Bacteroides nordii = experiment: Antimicrobial activity against Bacteroides nordii assessed as resistant isolates by agar dilution method; procedure, shortened: as §1
# Clostridioides difficile = experiment: Antimicrobial activity against Clostridium difficile by agar dilution method in presence of beta-lactamase inhibitor Tazobactam
# Procedure, shortened: (§2)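 Gram-positive anaerobes were tested by CLSI agar dilution on brucella agar enriched with 5% lysed defibrinated sheep blood and 1 μg/ml vitamin K1. Inoculum was log-phase growth at 0.5 McFarland, about 10^5 CFU/spot by replicator. Incubation was anaerobic, 37°C, 48 h. MIC was the lowest concentration with a marked growth change versus the drug-free plate. Eubacterium lentum ATCC 43055 was the control, and tests were repeated if it fell outside the CLSI range.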
# [Clostridium] innocuum = Antimicrobial activity against Clostridium innocuum assessed as resistant isolates by agar dilution method; details: pooled result: one value given for 4 cell lines, strains, targets or settings
# Finegoldia magna [3] = experiment: Antimicrobial activity against Finegoldia magna by agar dilution method in presence of beta-lactamase inhibitor Tazobactam; procedure, shortened: as §2
# Finegoldia magna [4] = experiment: Antimicrobial activity against Finegoldia magna assessed as resistant isolates by agar dilution method
# Procedure, shortened: (§3)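 Agar dilution following CLSI on brucella agar with 5% lysed defibrinated sheep blood and 1 μg/ml vitamin K1, plates made on test day. Log-phase cells at 0.5 McFarland, about 10^5 CFU/spot by Steers replicator, 48 h anaerobic at 37°C. MIC read as the lowest concentration causing a marked growth change versus control. Resistance counted by CLSI anaerobe breakpoints. Eubacterium lentum ATCC 43055 served as control.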
# [5] = test system: Peptoniphilus asaccharolyticus; experiment: Antimicrobial activity against Peptoniphilus asaccharolyticus by agar dilution method in presence of beta-lactamase inhibitor Tazobactam; procedure, shortened: as §2
# [6] = test system: Peptoniphilus asaccharolyticus; experiment: Antimicrobial activity against Peptoniphilus asaccharolyticus assessed as resistant isolates by agar dilution method; details: pooled result: one value given for 4 cell lines, strains, targets or settings; procedure, shortened: as §3
# Parvimonas micra = experiment: Antimicrobial activity against Micromonas micros by agar dilution method in presence of beta-lactamase inhibitor Tazobactam; procedure, shortened: as §2
# Anaerococcus prevotii = experiment: Antimicrobial activity against Anaerococcus prevotii by agar dilution method in presence of beta-lactamase inhibitor Tazobactam; procedure, shortened: as §2
# Peptostreptococcus sp. = experiment: Antimicrobial activity against Peptostreptococcus sp. by agar dilution method in presence of beta-lactamase inhibitor Tazobactam
# Procedure, shortened: (§4)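 Log-phase isolates were adjusted to 0.5 McFarland, and about 10^5 CFU/spot was delivered by Steers replicator. Plates were incubated anaerobically at 37°C for 48 h. MIC was the lowest concentration giving a marked growth change versus the control plate. Eubacterium lentum ATCC 43055 was the QC strain, with repeats when out of range.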
# Cutibacterium acnes [7] = experiment: Antimicrobial activity against Propionibacterium acnes by agar dilution method in presence of beta-lactamase inhibitor Tazobactam; procedure, shortened: as §4
# Cutibacterium acnes [8] = experiment: Antimicrobial activity against Propionibacterium acnes assessed as resistant isolates by agar dilution method; procedure, shortened: as §3
# Propionibacterium [9] = experiment: Antimicrobial activity against Propionibacterium sp. by agar dilution method in presence of beta-lactamase inhibitor Tazobactam; procedure, shortened: as §4
# Propionibacterium [10] = experiment: Antimicrobial activity against Propionibacterium sp. assessed as resistant isolates by agar dilution method; procedure, shortened: as §3
smiles,measurement,setting,value
CCN1CCN(C(=O)N[C@@H](C(=O)N[C@@H]2C(=O)N3[C@@H]2SC(C)(C)[C@@H]3C(=O)O)c2ccccc2)C(=O)C1=O [PIPERACILLIN],Activity,Bacteroides caccae,0%
same,Activity,[1],0%
same,Activity,Bacteroides fragilis,1%
same,Activity,Bacteroides ovatus,0%
same,Activity,[2],1.3%
same,Activity,Bacteroides uniformis,0%
same,Activity,Phocaeicola vulgatus,0%
same,Activity,Bacteroides eggerthii,0%
same,Activity,Parabacteroides merdae,0%
same,Activity,Bacteroides nordii,0%
same,MIC,Clostridioides difficile,2 µg/mL
same,Activity,[Clostridium] innocuum,5.6%
same,MIC,Finegoldia magna [3],0.5 µg/mL
same,MIC,"Finegoldia magna [3]; Finegoldia magna, read-out: MIC",0.5 µg/mL
same,Activity,Finegoldia magna [4],0%
same,MIC,[5],0.5 µg/mL
same,MIC,"[5]; Peptoniphilus asaccharolyticus, read-out: MIC",0.5 µg/mL
same,Activity,[6],0%
same,MIC,Parvimonas micra,0.5 µg/mL
same,MIC,"Parvimonas micra; Parvimonas micra, read-out: MIC",0.5 µg/mL
same,MIC,Anaerococcus prevotii,0.5 µg/mL
same,MIC,"Anaerococcus prevotii; Anaerococcus prevotii, read-out: MIC",0.5 µg/mL
same,MIC,Peptostreptococcus sp.,0.5 µg/mL
same,MIC,"Peptostreptococcus sp.; Peptostreptococcus sp., read-out: MIC",0.5 µg/mL
same,MIC,Cutibacterium acnes [7],0.25 µg/mL and 0.5 µg/mL
same,MIC,"Cutibacterium acnes [7]; Cutibacterium acnes, read-out: MIC",0.25 µg/mL
same,Activity,Cutibacterium acnes [8],0%
same,MIC,Propionibacterium [9],0.25 µg/mL and 0.5 µg/mL
same,MIC,"Propionibacterium [9]; Propionibacterium, read-out: MIC",0.25 µg/mL
same,Activity,Propionibacterium [10],0%
